Results reported in ChEMBL document CHEMBL1122813, “Synthesis and antibacterial activity of 2-[(methoxycarbonyl)methylene]cephalosporins” (1984).
Values after ≈ are worked out from the molar mass of the structure shown.

How the values were obtained:
Enterobacter cloacae [1] = assay: In vitro antibacterial activity against Enterobacter cloacae strain 9656; assay type: functional
How it was run: (§1)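 MIC by serial twofold dilution of compound in Mueller-Hinton agar. The agar surface or broth was inoculated with a suitably diluted 18-24-h broth culture, then incubated at 37 °C for 17 h. MIC was read as the lowest concentration inhibiting visible growth.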

Enterobacter cloacae [2] = assay: In vitro antibacterial activity against Enterobacter cloacae strain 9659; assay type: functional; how it was run: as §1
Escherichia coli [3] = assay: In vitro antibacterial activity against Escherichia coli strain 15119; assay type: functional; how it was run: as §1
Escherichia coli [4] = assay: In vitro antibacterial activity against Escherichia coli strain 20341; assay type: functional; how it was run: as §1
Klebsiella pneumoniae [5] = assay: In vitro antibacterial activity against Klebsiella pneumoniae strain 15130; assay type: functional; how it was run: as §1
Klebsiella pneumoniae [6] = assay: In vitro antibacterial activity against Klebsiella pneumoniae strain 20468; assay type: functional; how it was run: as §1
Morganella morganii = assay: In vitro antibacterial activity against Morganella morganii strain 15153; assay type: functional; how it was run: as §1
Proteus mirabilis [7] = assay: In vitro antibacterial activity against Proteus mirabilis strain 9716; assay type: functional; how it was run: as §1
Proteus mirabilis [8] = assay: In vitro antibacterial activity against Proteus mirabilis strain 9900; assay type: functional; how it was run: as §1
Providencia rettgeri [9] = assay: In vitro antibacterial activity against Providencia rettgeri strain 21203; assay type: functional; how it was run: as §1
Serratia marcescens = assay: In vitro antibacterial activity against Serratia marcescens strain 20019; assay type: functional; how it was run: as §1
Staphylococcus aureus [10] = assay: In vitro antibacterial activity against Staphylococcus aureus strain 9537; assay type: functional
How it was run: (§2)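 MIC by serial twofold dilution in Mueller-Hinton agar. Agar surface or broth inoculated with a suitably diluted 18-24-h broth culture. Plates and broth tubes incubated at 37 °C for 17 h. MIC taken as the lowest concentration that inhibited visible growth.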

Staphylococcus aureus [11] = assay: In vitro antibacterial activity against Staphylococcus aureus strain 9537 + 50% serum; assay type: functional
How it was run: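 Serial twofold dilution MIC with 50% human serum present. Mueller-Hinton agar or broth was inoculated with a suitably diluted 18-24-h broth culture and incubated at 37 °C for 17 h. The endpoint was the lowest concentration that stopped visible growth.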

Staphylococcus aureus [12] = assay: In vitro antibacterial activity against Staphylococcus aureus strain 9606 (Penicillin resistant); assay type: functional; how it was run: as §2
Enterococcus faecalis = assay: In vitro antibacterial activity against Streptococcus faecalis strain 20688; assay type: functional; how it was run: as §1
Streptococcus pneumoniae = assay: In vitro antibacterial activity against Streptococcus pneumoniae strain 9585; assay type: functional; how it was run: as §1
Streptococcus pyogenes = assay: In vitro antibacterial activity against Streptococcus pyogenes strain 9604; assay type: functional; how it was run: as §1
Providencia rettgeri [13] = assay: In vitro antibacterial activity against Providencia rettgeri strain 21203

SMILES	MIC (Enterobacter cloacae [1]) [µg/mL]	MIC (Enterobacter cloacae [2]) [µg/mL]	MIC (Escherichia coli [3]) [µg/mL]	MIC (Escherichia coli [4]) [µg/mL]	MIC (Klebsiella pneumoniae [5]) [µg/mL]	MIC (Klebsiella pneumoniae [6]) [µg/mL]	MIC (Morganella morganii) [µg/mL]	MIC (Proteus mirabilis [7]) [µg/mL]	MIC (Proteus mirabilis [8]) [µg/mL]	MIC (Providencia rettgeri [9]) [µg/mL]	MIC (Serratia marcescens) [µg/mL]	MIC (Staphylococcus aureus [10]) [µg/mL]	MIC (Staphylococcus aureus [11]) [µg/mL]	MIC (Staphylococcus aureus [12]) [µg/mL]	MIC (Enterococcus faecalis) [µg/mL]	MIC (Streptococcus pneumoniae) [µg/mL]	MIC (Streptococcus pyogenes) [µg/mL]	MIC (Providencia rettgeri [13]) [µg/mL]
CO/N=C(/C(=O)NC1C(=O)N2C(C(=O)O)=C(C)/C(=C/C(=O)OC)SC12)c1ccco1 (stereo unspecified)	63 (≈ 145 µM)	> 125	16 (≈ 36.7 µM)	63 (≈ 145 µM)	16 (≈ 36.7 µM)	> 125	63 (≈ 145 µM)	4 (≈ 9.19 µM)	4 (≈ 9.19 µM)	32 (≈ 73.5 µM)	> 125	2 (≈ 4.59 µM)	63	4 (≈ 9.19 µM)	32 (≈ 73.5 µM)	0.25 (≈ 0.574 µM)	0.25 (≈ 0.574 µM)	–
COC(=O)/C=C1\SC2C(NC(=O)Cc3cccs3)C(=O)N2C(C(=O)O)=C1COC(C)=O (stereo unspecified)	> 125	> 125	125 (≈ 268 µM)	> 125	> 125	63 (≈ 135 µM)	> 125	125 (≈ 268 µM)	125 (≈ 268 µM)	> 125	> 125	2 (≈ 4.29 µM)	63	2 (≈ 4.29 µM)	4 (≈ 8.57 µM)	0.13 (≈ 0.279 µM)	0.5 (≈ 1.07 µM)	–
CC(=O)OCC1=C(C(=O)O)N2C(=O)[C@@H](NC(=O)Cc3cccs3)[C@H]2SC1 [CEPHALOTHIN]	> 125	> 125	16 (≈ 40.4 µM)	32 (≈ 80.7 µM)	16 (≈ 40.4 µM)	> 125	> 125	8 (≈ 20.2 µM)	1 (≈ 2.52 µM)	–	> 125	0.06 (≈ 0.151 µM)	2	0.5 (≈ 1.26 µM)	32 (≈ 80.7 µM)	0.03 (≈ 0.0757 µM)	0.06 (≈ 0.151 µM)	63 (≈ 159 µM)
COC(=O)/C=C1\SC2C(NC(=O)C(N)c3ccccc3)C(=O)N2C(C(=O)O)=C1C.O=C(O)C(F)(F)F (stereo unspecified)	> 125	> 125	> 125	> 125	> 125	> 125	> 125	> 125	> 125	> 125	> 125	1	32	> 125	63	0.13	0.025	–
COC(=O)/C=C1\SC2C(NC(=O)Cc3cccs3)C(=O)N2C(C(=O)O)=C1C (stereo unspecified)	> 125	> 125	63 (≈ 154 µM)	125 (≈ 306 µM)	125 (≈ 306 µM)	> 125	125 (≈ 306 µM)	32 (≈ 78.3 µM)	16 (≈ 39.2 µM)	63 (≈ 154 µM)	> 125	0.13 (≈ 0.318 µM)	63	2 (≈ 4.9 µM)	2 (≈ 4.9 µM)	0.25 (≈ 0.612 µM)	2 (≈ 4.9 µM)	–
COC(=O)/C=C1\SC2C(NC(=O)C(O)c3ccccc3)C(=O)N2C(C(=O)O)=C1C (stereo unspecified)	> 125	> 125	> 125	> 125	> 125	> 125	> 125	> 125	63 (≈ 151 µM)	> 125	> 125	0.5 (≈ 1.19 µM)	32	> 125	16 (≈ 38.2 µM)	0.25 (≈ 0.597 µM)	0.25 (≈ 0.597 µM)	–
COC(=O)/C=C1/SC2C(NC(=O)Cc3cccs3)C(=O)N2C(C(=O)O)=C1C (stereo unspecified)	> 125	> 125	125 (≈ 306 µM)	125 (≈ 306 µM)	> 125	> 125	16 (≈ 39.2 µM)	4 (≈ 9.79 µM)	32 (≈ 78.3 µM)	4 (≈ 9.79 µM)	4 (≈ 9.79 µM)	0.06 (≈ 0.147 µM)	63	1 (≈ 2.45 µM)	8 (≈ 19.6 µM)	0.5 (≈ 1.22 µM)	2 (≈ 4.9 µM)	–
CO/N=C(/C(=O)NC1C(=O)N2C(C(=O)O)=C(C)/C(=C/C(=O)OC)SC12)c1csc(N)n1.O=C(O)C(F)(F)F (stereo unspecified)	> 125	> 125	2	2	16	32	> 125	16	2	32	> 125	2	125	4	63	0.016	0.016	–
